These results are taken from ChEMBL document CHEMBL3244238, “In search of anti-Trypanosoma cruzi drugs: new leads from a mouse model” (J Med Chem, 1977).

Activity calls are given as the source filed them. The rule behind the calls is not given here.

In data set [1] the test system is Trypanosoma cruzi. Description: Antitrypanosomal activity against Trypanosoma cruzi infected in albino CF1 mouse assessed as reduction in number of parasites in blood at 3.25 mg/kg/day, intramuscular treatment started on day 10 of infection up to day 14. As to conditions: for inhibition in vivo at 3.25 mg/kg/day: im. In kind it is functional. The essentials:
(§1)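 Male CF1 albino mice (4-10 weeks) were infected ip with 50 000 Brazil-strain trypomastigotes in 0.2 mL Hanks' BSS, pH 7.2. Dosing was intramuscular, twice daily in 0.1% Tween 80/0.5% hydroxyethylcellulose, from day 10 through day 13 pm or day 14 am. Three fourfold-spaced doses were given, 7 mice per dose, with vehicle-only controls. Parasites/mL of blood were counted from day-14 smears.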

Data set [2] concerns Trypanosoma cruzi. Description: Antitrypanosomal activity against Trypanosoma cruzi infected in albino CF1 mouse assessed as reduction in number of parasites in blood at 26 mg/kg/day, intramuscular treatment started on day 10 of infection up to day 14. In kind it is functional. Conditions: for inhibition in vivo at 26 mg/kg/day: im. The essentials:
as §1

Data set [3] deals with Trypanosoma cruzi. Description: Antitrypanosomal activity against Trypanosoma cruzi infected in albino CF1 mouse assessed as reduction in number of parasites in blood at 104 mg/kg/day, intramuscular treatment started on day 10 of infection up to day 14. In kind it is functional. As to conditions: for inhibition in vivo at 104 mg/kg/day: im. The essentials:
(§2)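 Male CF1 albino mice (4-10 weeks) infected intraperitoneally with 50 000 Brazil-strain T. cruzi trypomastigotes in Hanks' balanced salt solution, pH 7.2. Dosing was intramuscular, twice daily, from day 10 to day 13 afternoon or day 14 morning. Vehicle was 0.1% Tween 80 + 0.5% hydroxyethylcellulose. Seven mice per dose; dose given as total salt weight. Parasites/mL blood counted from day-14 smears; % suppression versus vehicle controls.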

Data set [4] deals with Trypanosoma cruzi. Briefly: Antitrypanosomal activity against Trypanosoma cruzi infected in albino CF1 mouse assessed as reduction in number of parasites in blood at 52 mg/kg/day, intramuscular treatment started on day 10 of infection up to day 14. In kind it is functional. As to conditions: for inhibition in vivo at 52 mg/kg/day: im. The essentials:
as §2

Data set [5] concerns Trypanosoma cruzi. Briefly: Antitrypanosomal activity against Trypanosoma cruzi infected in albino CF1 mouse assessed as reduction in number of parasites in blood at 13 mg/kg/day, intramuscular treatment started on day 10 of infection up to day 14. In kind it is functional. As to conditions: for inhibition in vivo at 13 mg/kg/day: im. The essentials: as §2
Data set [6] has as its system Trypanosoma cruzi. Briefly: Antitrypanosomal activity against Trypanosoma cruzi infected in albino CF1 mouse assessed as reduction in number of parasites in blood intramuscularly treated daily from day 10 of infection up to day 14. In kind it is functional. The essentials: as §1
The subject of data set [7] is Trypanosoma cruzi. Description: Potency index, ratio of nifurtimox SD90 to compound SD90 for Trypanosoma cruzi infected in albino CF1 mouse assessed as reduction in number of parasites in blood. In kind it is functional. The essentials: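 Index = nifurtimox SD90 ÷ test-compound SD90. SD values were read graphically from log-probit plots of % parasitemia suppression versus dose (mg/kg/day) in intramuscularly treated, T. cruzi-infected CF1 mice. A lower SD level was used when SD90 was unattainable. For salts, doses were given by total weight, and the index was multiplied by the reciprocal of the base fraction.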

A further data set has as its system Mus musculus. Description: Toxicity in albino CF1 mouse at 104 mg/kg/day, intramuscular treatment started on day 10 of trypanosomal infection up to day 14. In kind it is organism-based. Also noted: route intramuscular. Conditions: in vivo, im.

`Nc1ccc(C(c2ccc(N)cc2)c2ccc(N)cc2)cc1`: the inhibition in vivo (in general, the drop in the measured response relative to a control, in per cent) at 3.25 mg/kg/day in the data set on Trypanosoma cruzi [1] was 43%. Further, the inhibition in vivo at 26 mg/kg/day in the data set on Trypanosoma cruzi [2] is 39%. Further, the inhibition in vivo at 104 mg/kg/day in the data set on Trypanosoma cruzi [3] stood at 52%.
As to `CC1CS(=O)(=O)CCN1/N=C/c1ccc([N+](=O)[O-])o1` (stereo not drawn) [NIFURTIMOX], the inhibition in vivo at 52 mg/kg/day in the data set on Trypanosoma cruzi [4] is 92%. Also, in the data set with Trypanosoma cruzi [5], the inhibition in vivo at 13 mg/kg/day is 57%. In addition, the SD90 in the data set on Trypanosoma cruzi [6] turned out to be 41.5 mg/kg. In addition, the Ratio in the data set with Trypanosoma cruzi [7] was 1. For the same compound, in the data set on Trypanosoma cruzi [3], the inhibition in vivo at 104 mg/kg/day came out at 99%.
Regarding `Nc1nc(N)c2c(n1)CCC(S(=O)(=O)c1ccc3ccccc3c1)C2` (stereo not drawn), the inhibition entry with Trypanosoma cruzi [4], with Trypanosoma cruzi [5] and in the data set with Trypanosoma cruzi [3] was “inactive” in each case.
On to `Cc1ccc(C[P+](c2ccccc2)(c2ccccc2)c2ccccc2)cc1.[Cl-]`, for which, in the data set on Mus musculus, the Activity result is “Toxic”. The inhibition in vivo at 3.25 mg/kg/day in the data set on Trypanosoma cruzi [1] came out at 80%. Moreover, the inhibition in vivo at 26 mg/kg/day with Trypanosoma cruzi [2] came to 85%. In the data set with Trypanosoma cruzi [6], the SD80 was 13 mg/kg. In addition, in the data set on Trypanosoma cruzi [7], the Ratio came to 3.6.
For the compound `CC(C)NCC1CCc2cc(CO)c([N+](=O)[O-])cc2N1` (stereo not drawn), the inhibition entry with Trypanosoma cruzi [4], with Trypanosoma cruzi [5] and with Trypanosoma cruzi [3] was “inactive” in each case.
Consider `Nc1ccc(C(c2ccc(N)cc2)c2ccc(N)cc2)cc1.O=C(O)c1cc2ccccc2c(Cc2c(O)c(C(=O)O)cc3ccccc23)c1O`, for which the SD50 with Trypanosoma cruzi [6] is 96 mg/kg. Also, the Ratio in the data set with Trypanosoma cruzi [7] is 0.3.
Turning to `COc1cc(NCCCN2CCN(CCCNc3cc(OC)cc4cccnc34)CC2)c2ncccc2c1`, the inhibition result with Trypanosoma cruzi [4], with Trypanosoma cruzi [5] and in the data set with Trypanosoma cruzi [3] was “inactive” each time.
For `c1ccc(C2CN3CCSC3=N2)cc1` (stereo not drawn), the inhibition entry with Trypanosoma cruzi [4], with Trypanosoma cruzi [5] and in the data set on Trypanosoma cruzi [3] was “inactive” in each case.
With `Nc1nc(/C=C/c2ccc([N+](=O)[O-])o2)no1`, the inhibition in vivo at 3.25 mg/kg/day in the data set with Trypanosoma cruzi [1] turned out to be 49%. Further, the inhibition in vivo at 26 mg/kg/day with Trypanosoma cruzi [2] is 91%. Also, the SD90 with Trypanosoma cruzi [6] was determined as 48.5 mg/kg. In the data set on Trypanosoma cruzi [7], the Ratio is 1.13. In addition, the inhibition in vivo at 104 mg/kg/day in the data set with Trypanosoma cruzi [3] worked out at 90%.
Regarding `CCN(CC)CCCNc1cc(OC)c2nc(C)ccc2c1OC.O=C(O)c1ccc(O)cc1O`, the inhibition entry in the data set on Trypanosoma cruzi [4], with Trypanosoma cruzi [5] and in the data set on Trypanosoma cruzi [3] was “inactive” throughout.
In the case of `CCN(CC)CCCCCCNc1cc(OC)cc2c(C)ccnc12`, the inhibition result in the data set with Trypanosoma cruzi [5], in the data set with Trypanosoma cruzi [1] and with Trypanosoma cruzi [2] was “inactive” in each case. Moreover, the Ratio entry with Trypanosoma cruzi [7] is “inactive”.
For the compound `Nc1nc(N)c2cc(S(=O)(=O)c3ccc4ccccc4c3)ccc2n1`, the inhibition result in the data set on Trypanosoma cruzi [4], in the data set with Trypanosoma cruzi [5] and in the data set with Trypanosoma cruzi [3] was “inactive” in each case.
Regarding `N=C(N)c1ccc(-c2ccc(-c3ccc(C(=N)N)cc3)o2)cc1`, the inhibition entry with Trypanosoma cruzi [4], in the data set with Trypanosoma cruzi [5] and in the data set on Trypanosoma cruzi [3] was “inactive” throughout.
`COc1cc(NC(C)CCN)c2ncc(C)cc2c1.O=P(O)(O)O` (stereo not drawn): the inhibition in vivo at 13 mg/kg/day in the data set with Trypanosoma cruzi [5] was 98%. In the data set on Trypanosoma cruzi [1], the inhibition in vivo at 3.25 mg/kg/day was 92%. The inhibition in vivo at 26 mg/kg/day in the data set on Trypanosoma cruzi [2] came to 99%. Moreover, the SD90 with Trypanosoma cruzi [6] was less than 3.25 mg/kg. Moreover, in the data set with Trypanosoma cruzi [7], the Ratio is reported as more than 9.2.
For the compound `COc1cc(NC(C)CCN)c2nccc(C)c2c1` (stereo not drawn), the inhibition result with Trypanosoma cruzi [4], in the data set with Trypanosoma cruzi [5] and in the data set with Trypanosoma cruzi [3] was “inactive” in each case. In addition, the Ratio entry in the data set with Trypanosoma cruzi [7] was “inactive”.
For `NC1(C(=O)O)CCCC1`, the inhibition entry in the data set with Trypanosoma cruzi [4], in the data set on Trypanosoma cruzi [5] and in the data set with Trypanosoma cruzi [3] was “inactive” in each case.
In the case of `CCCNCCCCCNc1cc(OC)cc2cccnc12.O=P(O)(O)O`, in the data set on Trypanosoma cruzi [4], the inhibition in vivo at 52 mg/kg/day turned out to be 93%. Further, the inhibition in vivo at 13 mg/kg/day in the data set on Trypanosoma cruzi [5] came out at 54%. Also, the SD90 in the data set on Trypanosoma cruzi [6] turned out to be 43.5 mg/kg. Besides, the Ratio in the data set on Trypanosoma cruzi [7] is on record as 1.2. Besides, in the data set on Trypanosoma cruzi [3], the inhibition in vivo at 104 mg/kg/day is 99%.
Consider `COc1cc(NC(C)CCCN)c(OC)c2c(C)cc(C)nc12` (stereo not drawn), for which the inhibition entry with Trypanosoma cruzi [4], in the data set on Trypanosoma cruzi [5] and in the data set with Trypanosoma cruzi [3] was “inactive” throughout.
As for `COc1c(NC(C)CCN)cc(OC)c2c(C)ccnc12` (stereo not drawn), the inhibition result with Trypanosoma cruzi [4], in the data set with Trypanosoma cruzi [5] and in the data set with Trypanosoma cruzi [3] was “inactive” throughout. Moreover, the Ratio result in the data set with Trypanosoma cruzi [7] is “inactive”.
For `COc1cc(NC(C)CCN)c2ncccc2c1.Cl` (stereo not drawn), the inhibition in vivo at 52 mg/kg/day in the data set on Trypanosoma cruzi [4] came out at 97%. The inhibition in vivo at 13 mg/kg/day in the data set with Trypanosoma cruzi [5] was determined as 80%. The SD90 with Trypanosoma cruzi [6] is 21.8 mg/kg. Besides, the Ratio in the data set with Trypanosoma cruzi [7] is listed as 3.8. In the data set with Trypanosoma cruzi [3], the inhibition in vivo at 104 mg/kg/day was 100%.
Take `Cc1cc(NCCCCCCNc2cc(C)nc3ccc(N)cc23)c2cc(N)ccc2n1`: the inhibition entry with Trypanosoma cruzi [4], in the data set with Trypanosoma cruzi [5] and with Trypanosoma cruzi [3] was “inactive” each time.
As for `COc1cc(NC(C)CCN)c2ncccc2c1/N=N/c1ccc(C(=O)O)cc1` (stereo not drawn), the inhibition in vivo at 52 mg/kg/day in the data set on Trypanosoma cruzi [4] is 99%. The inhibition in vivo at 13 mg/kg/day with Trypanosoma cruzi [5] was determined as 98%. Moreover, the SD90 with Trypanosoma cruzi [6] is less than 3 mg/kg. Besides, in the data set on Trypanosoma cruzi [7], the Ratio is recorded as more than 4. Besides, the inhibition in vivo at 104 mg/kg/day in the data set on Trypanosoma cruzi [3] was 100%.
Turning to `COc1cc(NC(C)CCN)c2nc(C)ccc2c1.Cl.O` (stereo not drawn), the inhibition in vivo at 13 mg/kg/day in the data set with Trypanosoma cruzi [5] was found to be 86%. In addition, the inhibition in vivo at 3.25 mg/kg/day with Trypanosoma cruzi [1] was 38%. In addition, the inhibition in vivo at 26 mg/kg/day in the data set on Trypanosoma cruzi [2] came out at 82%. In addition, in the data set on Trypanosoma cruzi [6], the SD80 worked out at 10.5 mg/kg. In addition, the Ratio in the data set on Trypanosoma cruzi [7] is 3.9.
For `COc1cc(NC(C)CCCN)c(OC)c2c(C)ccnc12.O=C(O)c1ccc(O)cc1O` (stereo not drawn), the inhibition result in the data set with Trypanosoma cruzi [4], in the data set with Trypanosoma cruzi [5] and in the data set on Trypanosoma cruzi [3] was “inactive” each time.
Regarding `O=C(O)c1[nH]c(=O)[nH]c(=O)c1F`, the inhibition entry in the data set with Trypanosoma cruzi [4], in the data set on Trypanosoma cruzi [5] and in the data set with Trypanosoma cruzi [3] was “inactive” each time.
